Test results reported in ChEMBL document CHEMBL3244337, “Antiallergic activity of tetracyclic derivatives of quinoline-2-carboxylic acid. 2. Some benzothienoquinolinecarboxylic acids” (1978).

What follows are compounds tested on Rattus norvegicus (assay: Ratio of DSCG MED to compound MED for antiallergic activity in ip dosed Sprague-Dawley rat assessed as compound inhibition of egg albumin/Bordetulla pertusis antibody-induced passive sensitization treated 5 mins before induction by passive cutaneous anaphylaxis assay). Conditions: not given.
Format: functional

Row | SMILES | Ratio
1 | O=C(O)c1cc(=O)c2c(ccc3c2c2ccccc2[s+]3[O-])[nH]1 (stereo not drawn) | 8
2 | O=C(O)c1cc(=O)c2c(Cl)c3c(cc2[nH]1)-c1ccccc1S3(=O)=O | 8
3 | O=C(O)c1cc(=O)c2cc3c(c(Cl)c2[nH]1)-c1ccccc1S3(=O)=O | 4

The compounds below were run on Rattus norvegicus (assay: Antiallergic activity in ip dosed Sprague-Dawley rat assessed as compound required to > 50% inhibition of egg albumin/Bordetulla pertusis antibody-induced passive sensitization treated 5 mins before induction by passive cutaneous anaphylaxis assay). Conditions: not given.
Format: functional
Summary of the method: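 Passive cutaneous anaphylaxis in Sprague-Dawley rats. Intradermal anti-egg-albumin antibody was left for 24 h, then compound was given ip 5 min before iv antigen and Evans blue, with six animals per dose. Initial doses were 25, 10 or 5 mg/kg, then a descending series down to 0.156 mg/kg. MED is the lowest dose giving >50% inhibition of weal area versus untreated rats, p ≤ 0.05 (Student's t test).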

Row | SMILES | MED>50 [mg/kg]
4 | COc1ccc2sc3ccc4[nH]c(C(=O)O)cc(=O)c4c3c2c1 | >5
5 | O=C(O)c1cc(=O)c2c(ccc3sc4ccc(F)cc4c32)[nH]1 | >5
6 | O=C(O)c1cc(=O)c2ccc3sc4ccccc4c3c2[nH]1 | >10
7 | O=C(O)c1cc(=O)c2ccc3c(c2[nH]1)-c1ccccc1S3(=O)=O | 5
8 | O=C(O)c1cc(=O)c2ccc3c(c2[nH]1)S(=O)(=O)c1ccccc1-3 | >25
9 | O=C(O)c1cc(=O)c2c(ccc3c4ccccc4sc32)[nH]1 | >10
10 | O=C(O)c1cc(=O)c2c3c(ccc2[nH]1)-c1ccccc1S3(=O)=O | >10
11 | O=C(O)c1cc(=O)c2cc3c(cc2[nH]1)S(=O)(=O)c1ccccc1-3 | 2.5
12 | O=C(O)c1cc(=O)c2c(ccc3sc4ccccc4c32)[nH]1 | 5
13 | O=C(O)c1cc(=O)c2c(ccc3sc4ccc(Br)cc4c32)[nH]1 | >10
14 | O=C(O)c1cc(=O)c2c(ccc3sc4ccc(Cl)cc4c32)[nH]1 | >10
15 | Cc1ccc2sc3ccc4[nH]c(C(=O)O)cc(=O)c4c3c2c1 | >10
16 | O=C(O)c1cc(=O)c2c(ccc3sc4c(Cl)cccc4c32)[nH]1 | >10
17 | COc1cccc2c1sc1ccc3[nH]c(C(=O)O)cc(=O)c3c12 | >5
18 | Cc1cccc2c1sc1ccc3[nH]c(C(=O)O)cc(=O)c3c12 | >5
19 | O=C(O)c1cc(=O)c2c(cc(Cl)c3sc4ccccc4c32)[nH]1 | >10
20 | COc1cc2[nH]c(C(=O)O)cc(=O)c2c2c1sc1ccccc12 | >10
21 | O=C(O)c1cc(=O)c2c3c(ccc2[nH]1)S(=O)(=O)c1ccc(Br)cc1-3 | >10
22 | O=C(O)c1cc(=O)c2c3c(ccc2[nH]1)S(=O)(=O)c1ccc(Cl)cc1-3 | >10
23 | Cc1ccc2c(c1)-c1c(ccc3[nH]c(C(=O)O)cc(=O)c13)S2(=O)=O | 10
24 | COc1ccc2c(c1)-c1c(ccc3[nH]c(C(=O)O)cc(=O)c13)S2(=O)=O | 2.5

Row | SMILES | MED>50 [mg/kg]
25 | CCCCCCOc1ccc2c(c1)-c1c(ccc3[nH]c(C(=O)O)cc(=O)c13)S2(=O)=O | >10
26 | O=C(O)c1cc(=O)c2c3c(ccc2[nH]1)S(=O)(=O)c1ccc(F)cc1-3 | 5
27 | O=C(O)c1cc(=O)c2c3c(ccc2[nH]1)S(=O)(=O)c1c(Cl)cccc1-3 | 5
28 | COc1cccc2c1S(=O)(=O)c1ccc3[nH]c(C(=O)O)cc(=O)c3c1-2 | 2.5
29 | Cc1cccc2c1S(=O)(=O)c1ccc3[nH]c(C(=O)O)cc(=O)c3c1-2 | 2.5
30 | O=C(O)c1cc(=O)c2c3c(c(Cl)cc2[nH]1)S(=O)(=O)c1ccccc1-3 | 2.5
31 | COc1cc2[nH]c(C(=O)O)cc(=O)c2c2c1S(=O)(=O)c1ccccc1-2 | 1.25
32 | COc1cc2c(c3c(=O)cc(C(=O)O)[nH]c13)-c1ccccc1S2(=O)=O | 1.25
33 | O=C(O)c1cc(=O)c2c3c(cc(Br)c2[nH]1)S(=O)(=O)c1ccccc1-3 | 2.5
34 | O=C(O)c1cc(=O)c2c([nH]1)c(Br)cc1c2c2ccccc2[s+]1[O-] (stereo not drawn) | 2.5
35 | O=C(O)c1cc(=O)c2cc3c(cc2[nH]1)-c1ccccc1S3(=O)=O | 2.5
36 | O=C(O)c1cc(=O)c2c(Cl)c3c(cc2[nH]1)-c1ccccc1S3(=O)=O | 0.312
37 | O=C(O)c1cc(=O)c2cc3c(c(Cl)c2[nH]1)-c1ccccc1S3(=O)=O | 0.625
38 | O=C(O)c1cc(=O)c2cc3c(c(Br)c2[nH]1)-c1ccccc1S3(=O)=O | 1.25
39 | O=C(O)c1cc(=O)c2c(Cl)c3c(c(Cl)c2[nH]1)-c1ccccc1S3(=O)=O | 1.25
40 | Cc1c2c(cc3c(=O)cc(C(=O)O)[nH]c13)S(=O)(=O)c1ccccc1-2 | 1.25
41 | O=C(O)c1cc(=O)c2cc3sc4ccccc4c3c(Cl)c2[nH]1 | >10
42 | O=C(O)c1cc(=O)c2cc3sc4ccccc4c3c(Br)c2[nH]1 | >10
43 | CSCc1c2[nH]c(C(=O)O)cc(=O)c2cc2sc3ccccc3c12 | >5
44 | O=C(O)c1cc(=O)c2cc3c(cc2[nH]1)c1ccccc1[s+]3[O-] (stereo not drawn) | 1.25
45 | O=C(O)c1cc(=O)c2cc3c(c(Cl)c2[nH]1)c1ccccc1[s+]3[O-] (stereo not drawn) | 1.25

These compounds were tested on Rattus norvegicus (assay: Antiallergic activity in ip dosed Sprague-Dawley rat assessed as compound inhibition of egg albumin/Bordetulla pertusis antibody-induced passive sensitization treated 5 mins before induction by passive cutaneous anaphylaxis assay). Conditions: read-out: ID50 (the source's name).
Format: functional
Summary of the method: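 Rat antiserum against egg albumin, raised with Bordetella pertussis as adjuvant, was injected intradermally into the middorsal skin. Sensitization developed for 24 h. Compound was given ip 5 min before iv egg albumin plus Evans blue, at 10 to 0.156 mg/kg with six rats per dose. Blue-weal area was compared with untreated rats as % inhibition. ID50 was reported with 95% confidence limits.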

Row | SMILES | ED50 [mg/kg]
46 | O=C(O)c1cc(=O)c2c3c(ccc2[nH]1)S(=O)(=O)c1ccccc1-3 | 1.3
47 | O=C(O)c1cc(=O)c2c(ccc3c2c2ccccc2[s+]3[O-])[nH]1 (stereo not drawn) | 0.3
48 | O=C([O-])c1cc(=O)c2c(OCC(O)COc3cccc4oc(C(=O)[O-])cc(=O)c34)cccc2o1.[Na+].[Na+] [CROMOLYN SODIUM] | 2.6
